Sampled rows, rich in hits. Any-hit rate of the full collection: about 2.3%.
SKKanGAS inh: SKKanGAS growth inhibition; S. pyogenes SKKanGAS, kanamycin growth, BacTiter-Glo, 6 h; actives 1.3% (n = 300,000); inhibition, % at 7.5 µM;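 active = mean replicate score, as percent of positive control median, at least 50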;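 note: strain carries kanamycin resistance gene driven by streptokinase promoter and grows in 40 µg/ml kanamycin; loss of luminescence reflects streptokinase promoter inhibition or plain growth inhibition; 0% = median of DMSO wells and 100% = positive control at its reference dose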
sPLA2-III inh: Blocks human group III sPLA2 activity; actives 0.56% (n = 370,000); AID 743126; inhibition, % at 12.2 µM; Q9NZ20; QFRET BODIPY PC-A2 liposome hydrolysis, fluorescence;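 active = inhibition above mean plus 3 SD of compounds lying within the high and low control bounds, cut at about 19% in these data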;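 note: 0% = median of test compound wells and 100% = no enzyme DMSO wells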
ASAP1 GAP inh: ASAP1 ArfGAP inhibition | Q9ULH1 | ASAP1-stimulated ARF1 GTP hydrolysis, GDP FP detection | actives 0.19% (n = 360,000) | AID 624377 | inhibition, % at 16.5 µM; in the data active = inhibition above about 25%;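 note: 0% = vehicle with enzyme and substrate and 100% = no enzyme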
Target sequence (Q9ULH1 325-724 limits assumed): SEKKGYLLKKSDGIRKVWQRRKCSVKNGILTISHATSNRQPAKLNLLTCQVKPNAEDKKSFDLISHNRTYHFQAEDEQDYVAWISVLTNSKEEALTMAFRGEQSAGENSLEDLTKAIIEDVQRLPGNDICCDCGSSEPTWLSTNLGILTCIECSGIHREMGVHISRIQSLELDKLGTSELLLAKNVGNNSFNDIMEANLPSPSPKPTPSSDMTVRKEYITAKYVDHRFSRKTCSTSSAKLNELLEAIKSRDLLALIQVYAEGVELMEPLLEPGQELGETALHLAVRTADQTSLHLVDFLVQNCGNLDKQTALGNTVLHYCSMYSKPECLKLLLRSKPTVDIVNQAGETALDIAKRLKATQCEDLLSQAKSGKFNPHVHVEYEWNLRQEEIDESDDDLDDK
ARFGAP1 inh: inhibits rat ARF GTPase activating protein 1; actives 0.26% (n = 360,000); Arfgap1-stimulated ARF1 GTP hydrolysis, GDP FP detection; Q62848; inhibition, % at 16.5 µM; AID 651572;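 active = inhibition above a per-plate limit, mean inhibition of low control wells plus 3 SD, cut at about 25% in these data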;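 note: 0% = DMSO wells with enzyme and 100% = wells lacking Arfgap1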
Target sequence (Q62848 1-136 limits assumed): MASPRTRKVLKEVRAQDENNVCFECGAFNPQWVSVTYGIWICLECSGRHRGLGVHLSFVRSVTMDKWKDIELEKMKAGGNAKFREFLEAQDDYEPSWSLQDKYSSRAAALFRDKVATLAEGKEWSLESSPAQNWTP
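System: truncated rat Arfgap1 GAP domain / Benchmarks: high control wells lacking Arfgap1, low control full reaction with DMSO / Times: compound-enzyme preincubation 20 min, reaction 120 min, detection 60 min, 25 °C / Repeats: one replicate per compound / Also added: human ARF1(Δ1-17)-GTP substrate / Measured by: Tracer-displacement fluorescence polarization with EDTA stop, 620/688 nm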
Calb FLC: C. albicans growth modulation with fluconazole; growth inhibition, % (no concentration beside the values); actives 0.57% (n = 300,000); C. albicans CaCi-2 (fluconazole-resistant clinical isolate) + fluconazole, Alamar Blue growth, 48 h;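 active = growth inhibition above about 58% in most replicates, limit read from the data, passing the limit was not always enough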;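 note: all wells also contain fluconazole at 8 µg/ml as a sub-toxic cotreatment; 0% = median of DMSO wells and 100% = median of geldanamycin control wells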
sPLA2 confirm: human GIII-sPLA2 inhibition, confirmation; shares compounds with sPLA2-III inh; recombinant hGIII-sPLA2, BODIPY PC-A2 QFRET fluorescence; inhibition, % at 12.2 µM; actives 34% (n = 2,000); AID 743280;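 active = mean inhibition across triplicates above the hit cutoff set in the earlier primary screen, cut at about 19% in these data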;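 note: 0% = enzyme with DMSO and 100% = DMSO wells lacking enzyme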
BODIPY interf: 535nm fluorescence interference, HGIII-sPLA2 counter-screen; shares compounds with sPLA2-III inh; BODIPY FL product fluorescence interference, QFRET; inhibition, % at 12.2 µM; actives 8.5% (n = 2,000); AID 743282;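 active = average inhibition above the solvent-only control mean plus 3 SD, cut at about 6% in these data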;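 note: 0% = DMSO with substrate plus product and 100% = DMSO with substrate alone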
535nm interf DR: counter-screen for HGIII-sPLA2 inhibitors: 535nm fluorescence interference, dose response. shares compounds with sPLA2-III inh. BODIPY FL product fluorescence interference, cell-free. IC50, µM. 240 tested, under 10 active;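 active = IC50 at or below 10 µM; inactive = IC50 above 10 µM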
An asterisk follows results filed as active; ! = not active in a repeat.

For CSC1=NCCCN1C(=O)c1c(-c2ccccc2Cl)noc1C the results were SKKanGAS inh -4.8, sPLA2-III inh 22.5*, ASAP1 GAP inh -1.7, ARFGAP1 inh 14.5, Calb FLC -4.0, sPLA2 confirm -2.2 and BODIPY interf -6.3.
`CCCN1C(=O)c2[nH]nc(-c3ccccc3)c2C1c1ccc(C)cc1` (stereo unspecified) gave sPLA2-III inh -13.3, ASAP1 GAP inh 17.3 and ARFGAP1 inh 8.9.
For COc1ccc(/C=N/NC(=O)CN(C2=NS(=O)(=O)c3ccccc32)c2ccccc2)cc1 the results were SKKanGAS inh 5.9, sPLA2-III inh -2.0, ASAP1 GAP inh -8.7, ARFGAP1 inh -7.5 and Calb FLC inconclusive.
`COc1ccccc1NC(=S)NNC(=O)c1nn(C)c(C)c1Br` gave SKKanGAS inh -1.4, sPLA2-III inh 44.4*, ASAP1 GAP inh -7.1, ARFGAP1 inh 0.0, Calb FLC -8.8, sPLA2 confirm 28.8*, BODIPY interf 5.5 and 535nm interf DR >122.
CCc1ccc(S(=O)(=O)NCc2csc(C)n2)s1 was read as SKKanGAS inh -9.7, sPLA2-III inh 21.5*, ASAP1 GAP inh -10.6, ARFGAP1 inh 0.0, Calb FLC 9.0, sPLA2 confirm -1.8 and BODIPY interf -5.2.
For COC(=O)[C@]12C[C@H](CC(=O)NCc3cccc4ccccc34)C(=O)N(CCC3=CCCCC3)C1=C[C@H](COCc1ccccc1)O[C@@H]2C the results were sPLA2-III inh -3.6, ASAP1 GAP inh -0.7 and ARFGAP1 inh 3.8.
`Cn1c(SCC(=O)NC2CCCCC2)nnc1-c1cccnc1` gave SKKanGAS inh -16.4, sPLA2-III inh 4.8, ASAP1 GAP inh 0.0, ARFGAP1 inh -2.8 and Calb FLC 0.6.
For CC(C)CN(C(=O)C1CCC1)c1c(N)n(Cc2ccccc2)c(=O)[nH]c1=O the results were sPLA2-III inh 20.0*, ASAP1 GAP inh -6.7, ARFGAP1 inh -8.6, sPLA2 confirm 1.8 and BODIPY interf -6.8.
Cc1ccc(NC2=NC(c3ccc(O)cc3)n3c(nc(C)cc3=O)N2)cc1 (stereo unspecified) was read as SKKanGAS inh 0.3, sPLA2-III inh -5.2, ASAP1 GAP inh -5.1, ARFGAP1 inh 5.2 and Calb FLC -3.2.
`CCOC(=O)/C(=N\Nc1cccc(Cl)c1)Sc1nnc(-c2ccc(OC)cc2)n1C` gave SKKanGAS inh 5.5, sPLA2-III inh 22.0*, ASAP1 GAP inh -3.0, ARFGAP1 inh -12.4, Calb FLC -1.9, sPLA2 confirm 16.8 and BODIPY interf -4.6.
For CCOC(=O)Cn1cc(CN2C(C(=O)OC)CN(Cc3ccc(OC)cc3)CCS2(=O)=O)nn1 (stereo unspecified) the results were sPLA2-III inh 10.9.
For O=[N+]([O-])c1ccc(Cl)c(C2Nc3cccc4cccc(c34)N2)c1 the results were SKKanGAS inh 14.1, sPLA2-III inh 32.0*, ASAP1 GAP inh 1.1, ARFGAP1 inh -1.0, Calb FLC 4.1, sPLA2 confirm 56.7* and BODIPY interf 17.9*.
O=C(OCC(=O)N1CCN(S(=O)(=O)c2ccccc2)CC1)C1CCC1 was read as sPLA2-III inh 13.1, ASAP1 GAP inh -1.3 and ARFGAP1 inh 5.3.
For CCOc1ccc(C2CC(c3ccc(CC)cc3)Nc3nc(N)nn32)cc1 (stereo unspecified) the results were SKKanGAS inh 43.7, sPLA2-III inh 21.6*, ASAP1 GAP inh 14.3, ARFGAP1 inh 3.7, Calb FLC -3.2, sPLA2 confirm 0.4 and BODIPY interf -14.9.
Screening N#CCC[C@@H]1CC[C@]2(CCCN(Cc3ccc(Cl)cc3)C2)O1 returned sPLA2-III inh 3.5.
CSc1ccc(C(O)c2ncc(-c3ccc(F)cc3)[nH]2)cc1 (stereo unspecified) was read as sPLA2-III inh 6.3, ASAP1 GAP inh 1.6 and ARFGAP1 inh 10.2.
`CC(=O)NC(c1ccco1)c1ccc2cccnc2c1O` (stereo unspecified) gave SKKanGAS inh 40.3 and Calb FLC -6.3.
For COc1ccc([C@H]2C[C@H](n3cc(COC(=O)c4ccccc4)nn3)[C@@H](O)CN2C(=O)C2CCCCC2)cc1 the results were sPLA2-III inh -5.1, ASAP1 GAP inh 1.7 and ARFGAP1 inh -1.5.
Screening COC(=O)C1=C(C)N(C)C(=NCc2ccc(OC)cc2)NC1c1ccccc1 (stereo unspecified) returned sPLA2-III inh 14.0, ASAP1 GAP inh -3.4 and ARFGAP1 inh 4.4.
Screening O=C(O)C(C/C(=N/O)c1ccc(Br)cc1)P(=O)(c1ccccc1)c1ccccc1 (stereo unspecified) returned SKKanGAS inh -10.7, sPLA2-III inh 21.3*, ASAP1 GAP inh -3.5, ARFGAP1 inh 0.4, Calb FLC -1.6, sPLA2 confirm 1.8 and BODIPY interf -6.6.
Screening CN1/C(=C/C(=S)NC(=O)C2(C)CC2(Cl)Cl)C(C)(C)c2ccccc21 (stereo unspecified) returned SKKanGAS inh 28.3, sPLA2-III inh 27.3*, ASAP1 GAP inh 5.3, ARFGAP1 inh 6.5, Calb FLC -1.4, sPLA2 confirm 7.6 and BODIPY interf 2.5.
Screening COc1cc(OC)cc(C(=O)Nc2cccc3cccnc23)c1 returned SKKanGAS inh -6.6, sPLA2-III inh -0.6, ASAP1 GAP inh 4.4, ARFGAP1 inh 0.7 and Calb FLC 0.6.
`Cn1cc(Cl)c(C(=O)NNC(=S)NCc2ccco2)n1` gave SKKanGAS inh -11.2, sPLA2-III inh 29.7*, ASAP1 GAP inh -5.2, ARFGAP1 inh 3.0, Calb FLC -7.9, sPLA2 confirm 25.0* and BODIPY interf 6.3*.
O=S(=O)(Cc1ccccc1)N1CCN(Cc2ccc(Br)cc2)CC1 was read as SKKanGAS inh -3.7, sPLA2-III inh -1.6, ASAP1 GAP inh 8.8, ARFGAP1 inh -1.6 and Calb FLC 5.2.
For COc1ccccc1NC(=S)NNC(=O)c1nn(C)cc1Cl the results were SKKanGAS inh -6.1, sPLA2-III inh 30.8*, ASAP1 GAP inh -5.4, ARFGAP1 inh 6.7, Calb FLC 3.4, sPLA2 confirm 38.4*, BODIPY interf 2.6 and 535nm interf DR >122.
O=S(=O)(Nc1ccc(Cl)nn1)c1ccccc1 was read as SKKanGAS inh 2.4, sPLA2-III inh 6.4, ASAP1 GAP inh 5.7, ARFGAP1 inh -4.7 and Calb FLC -1.7.
`O=C(NCc1cccs1)C1CCN(S(=O)(=O)c2cccc3ccccc23)CC1` gave sPLA2-III inh -4.3.
Screening CCCCC(=O)Nc1ccc(C(=O)NNC(=S)NC(=O)c2ccccc2[N+](=O)[O-])cc1 returned SKKanGAS inh 3.5, sPLA2-III inh 23.3*, ASAP1 GAP inh 0.4, ARFGAP1 inh 6.7, Calb FLC 4.9, sPLA2 confirm 20.9* and BODIPY interf -3.8.
